Data set [1] can be described thus: folding enthalpy; higher = less favourable; fluorescence melt of hairpins on a sequencing array, two-state fit. The note with it: sodium 0.088 M. Put shortly:
(§1)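 Melting temperature and folding enthalpy were derived from bootstrapped two-state fits. The fitted temperatures were raised by 9.35 °C to agree with UV melts, and four replicates were combined by inverse variance. The underlying data were Cy3 fluorescence images of library hairpins, with annealed Cy3 and quencher oligos, on a sequenced MiSeq flow cell in 50 mM Na-HEPES pH 8.0, 25 mM NaCl, taken in 2.5 °C steps up to 60 °C, normalised to pre-quench Cy3 and to control constructs.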

A short description of data set [2]: melting temperature; fluorescence melt of hairpins on a sequencing array, two-state fit, raised by 9.35 °C to match UV melts. The note with it: sodium 0.088 M. Put shortly:
as §1

For 36 sequences, folding enthalpy and Tm results are on record in the array DNA melting data of Ke et al. (doi:10.1101/2024.01.08.574731).

For the sequence GGACCCACGAAAGTGTCC (((..(((....)))))), in data set [1], the folding enthalpy was -14.4 kcal/mol. The Tm in data set [2] was determined as 36.4 °C.

Turning to GGTATCGGAAACGATACC (((((((....))))))), in data set [1], the folding enthalpy was -48.7 kcal/mol. Also, the Tm in data set [2] is 64 °C.

Turning to GTCACCGAAAGGTACGAC ((((((....)))..))), in data set [1], the folding enthalpy is -18 kcal/mol. Besides, the Tm in data set [2] amounted to 41.2 °C.

As for GATCGCGAAAGCGAGATC ((((((....)))..))), the folding enthalpy in data set [1] was -13.8 kcal/mol. In addition, in data set [2], the Tm amounted to 60.6 °C.

Turning to GTGTTCGGAAACGAGTAC ((..(((....)))..)), in data set [1], the folding enthalpy was -18.9 kcal/mol. For the same sequence, the Tm in data set [2] was 31.2 °C.

As for GCTATGCGAAAGCTTCGC ((.(.((....)).).)), the folding enthalpy in data set [1] is -14.2 kcal/mol. The Tm in data set [2] turned out to be 41.5 °C.

Consider GCATTGGGAAACCAACGC ((.((((....)))).)), for which the folding enthalpy in data set [1] is -29.4 kcal/mol. In data set [2], the Tm amounted to 42.2 °C.

In the case of ACAACGAAAGTTGT (((((....))))), in data set [1], the folding enthalpy was -21.6 kcal/mol. For the same sequence, in data set [2], the Tm stood at 53.6 °C.

As for GTATGTCGAAAGACTTAC (((.(((....))).))), the folding enthalpy in data set [1] is -25.1 kcal/mol. In addition, the Tm in data set [2] was found to be 45.5 °C.

As for GGTCTCCGAAAGGATACC (((.(((....))).))), the folding enthalpy in data set [1] was -26.8 kcal/mol. Besides, the Tm in data set [2] is 48.1 °C.

Regarding GTGAGCGGAAACGTTCAC ((((.((....)).)))), in data set [1], the folding enthalpy is -41.2 kcal/mol. The Tm in data set [2] amounted to 52.8 °C.

As to GCACGAGGAAACCCGTGC (((((.(....).))))), the folding enthalpy in data set [1] was -45.2 kcal/mol. Moreover, in data set [2], the Tm was 58.2 °C.

As for GCGGCGCGAAAGCGTAGC ((..(((....)))..)), the folding enthalpy in data set [1] is -26.1 kcal/mol. Besides, the Tm in data set [2] was determined as 65.8 °C.

GATCCGCATCCGGATC ((((((....)))))): the folding enthalpy in data set [1] was -38 kcal/mol. Further, the Tm in data set [2] is 56.6 °C.

For GGATCGCGAAAGCGTTCC (((.(((....))).))), in data set [1], the folding enthalpy is -27.7 kcal/mol. The Tm in data set [2] is 57.8 °C.

Turning to GCCAGTGGAAACGCTGGC (((((.(....).))))), the folding enthalpy in data set [1] is -41.8 kcal/mol. Also, the Tm in data set [2] is 61 °C.

As to GGTATGCCGAAAGGCACC (((..(((....)))))), the folding enthalpy in data set [1] is -9.19 kcal/mol. The Tm in data set [2] was 34.1 °C.

For the sequence GATCTTCCTCAAGATC ((((((....)))))), the folding enthalpy in data set [1] was -30.1 kcal/mol. Besides, the Tm in data set [2] amounted to 42 °C.

Take GATCATGTTAATGATC ((((((....)))))): in data set [1], the folding enthalpy is -40.5 kcal/mol. In data set [2], the Tm came out at 56.2 °C.

Regarding GGTCGAACGAAAGTTACC (((..(((....)))))), in data set [1], the folding enthalpy was -11.7 kcal/mol. Moreover, in data set [2], the Tm amounted to 26.6 °C.

For GATCAGGGCACTGATC ((((((....)))))), in data set [1], the folding enthalpy was -37.2 kcal/mol. Further, the Tm in data set [2] was 59.8 °C.

As for GAACACGAAAGTGATTC ((((((....))).))), the folding enthalpy in data set [1] was -18.1 kcal/mol. In data set [2], the Tm turned out to be 37.2 °C.

As to GTCCCCGAAAGGGGGGAC ((((((....)))..))), in data set [1], the folding enthalpy is -11.7 kcal/mol. Moreover, the Tm in data set [2] came to 60.5 °C.

With GCTCACGAAAGTGTAAGC ((((((....)))..))), the folding enthalpy in data set [1] was -19 kcal/mol. The Tm in data set [2] is 45.4 °C.

In the case of GTCGAGGGAAACTTCGGC (.(((.(....).))).), in data set [1], the folding enthalpy was -24.6 kcal/mol. The Tm in data set [2] stood at 36.4 °C.

In the case of GCAAAGCGAAAGCATTGC ((((.((....)).)))), in data set [1], the folding enthalpy is -21.1 kcal/mol. The Tm in data set [2] was 58.9 °C.

Regarding GCGGGGCGAAAGCCAAGC ((..(((....)))..)), in data set [1], the folding enthalpy was -27.7 kcal/mol. Besides, the Tm in data set [2] is 65 °C.

For GCCACCGGAAACGATGGC ((((.((....)).)))), the folding enthalpy in data set [1] is -44 kcal/mol. Moreover, in data set [2], the Tm is 52.6 °C.

Take GTCAGTGGAAACGTTGAC ((((..(....)..)))): in data set [1], the folding enthalpy is -21.1 kcal/mol. Also, the Tm in data set [2] came to 34.9 °C.

As for GTGCTAGGAAACTGGCAC ((((.((....)).)))), in data set [1], the folding enthalpy was -45.4 kcal/mol. Besides, in data set [2], the Tm was 53.5 °C.

GCCCACGAAAGTGCCGGC ((((((....)))..))): the folding enthalpy in data set [1] was -16.1 kcal/mol. Further, in data set [2], the Tm was found to be 46.6 °C.

Turning to CTCCTGAAAAGGAG (((((....))))), the folding enthalpy in data set [1] was -20.3 kcal/mol. Besides, the Tm in data set [2] was 51.2 °C.

As for GCCTACGGAAACACAGGC ((((..(....)..)))), the folding enthalpy in data set [1] is -23.3 kcal/mol. In addition, in data set [2], the Tm was determined as 34.6 °C.

Turning to GATCCAGCCTTGGATC ((((((....)))))), the folding enthalpy in data set [1] was -37.2 kcal/mol. In addition, the Tm in data set [2] amounted to 53.5 °C.

For GGTTGCGAAAGCAGAACC ((((((....)))..))), the folding enthalpy in data set [1] was -19.8 kcal/mol. The Tm in data set [2] was found to be 47.5 °C.

On to GTAAGCGAAAGCTGTTAC ((((((....)))..))), for which the folding enthalpy in data set [1] is -9.91 kcal/mol. Also, the Tm in data set [2] amounted to 32.6 °C.
